The results in this text go back to ChEMBL document CHEMBL2331333, “Synthesis, biological evaluation of new oxazolidino-sulfonamides as potential antimicrobial agents” (2013).

Structures are written as SMILES. In brackets after ≈: the same amount, converted by molar mass. Activity calls are given as the source filed them. No cut-off for these calls is given here.

One test concerns Pseudomonas aeruginosa. Description: Antibacterial activity against Pseudomonas aeruginosa MTCC 2453 after 24 hrs by agar dilution method. The following applies: MTCC 2453, 24 h. It is filed as functional.
Take `CC(=O)Nc1nc(C)c(S(=O)(=O)NC[C@H]2CN(c3ccc(N4CCSCC4)c(F)c3)C(=O)O2)s1`: the MIC is 8 µg/mL (≈ 15.1 µM).

The compound `O=C1O[C@@H](CNS(=O)(=O)c2cc(S(=O)(=O)c3ccccc3)cs2)CN1c1ccc(N2CCSCC2)c(F)c1` came in with an MIC of 8 µg/mL (≈ 13.4 µM).

The compound `CC(=O)Nc1nc(C)c(S(=O)(=O)NC[C@H]2CN(c3ccc(N4CCOCC4)c(F)c3)C(=O)O2)s1` showed a minimal inhibitory concentration (MIC) of 8 µg/mL (≈ 15.6 µM).

Another test has as its system Mycobacterium tuberculosis. Description: Antibacterial activity against Mycobacterium tuberculosis H37Rv at 32 ug/ml […] by agar dilution method. It is filed as functional, organism-based.
Conditions: not given
Take `O=C1O[C@@H](CNS(=O)(=O)c2ccc(F)c(Cl)c2)CN1c1ccc(N2CCOCC2)c(F)c1`: the outcome was inactive.

For `O=C1O[C@@H](CNS(=O)(=O)c2ccc(Oc3ccccc3)cc2)CN1c1ccc(N2CCOCC2)c(F)c1`, the outcome was inactive.

In the case of `O=C1O[C@@H](CNS(=O)(=O)c2cc(S(=O)(=O)c3ccccc3)cs2)CN1c1ccc(N2CCSCC2)c(F)c1`, the outcome was inactive.

In another test the test system is Micrococcus luteus. Description: Antibacterial activity against Micrococcus luteus MTCC 2470 after 24 hrs by agar dilution method. The following applies: MTCC 2470, 24 h. The class given is functional.
For the compound `O=C1O[C@@H](CNS(=O)(=O)c2ccc(F)c(Cl)c2)CN1c1ccc(N2CCOCC2)c(F)c1`, the MIC turned out to be 6 µg/mL (≈ 12.3 µM).

Take `O=C1O[C@@H](CNS(=O)(=O)c2ccc(Oc3ccccc3)cc2)CN1c1ccc(N2CCOCC2)c(F)c1`: the MIC was 8 µg/mL (≈ 15.2 µM).

In a further test the test system is Staphylococcus. The experiment in a line: Antibacterial activity against Staphylococcus MLS-16 MTCC 2940 after 24 hrs by agar dilution method. It is filed as functional. The following applies: MLS-16 MTCC 2940, 24 h.
With `O=C1O[C@@H](CNS(=O)(=O)c2ccc(F)c(Cl)c2)CN1c1ccc(N2CCOCC2)c(F)c1`, the MIC turned out to be 6 µg/mL (≈ 12.3 µM).

Compound `O=C1O[C@@H](CNS(=O)(=O)c2ccc(Oc3ccccc3)cc2)CN1c1ccc(N2CCOCC2)c(F)c1` returned a minimal inhibitory concentration (MIC) of 4 µg/mL (≈ 7.58 µM).

In turn, `CC(=O)Nc1nc(C)c(S(=O)(=O)NC[C@H]2CN(c3ccc(N4CCSCC4)c(F)c3)C(=O)O2)s1` had an MIC of 8 µg/mL (≈ 15.1 µM).

`O=C1O[C@@H](CNS(=O)(=O)c2cc(S(=O)(=O)c3ccccc3)cs2)CN1c1ccc(N2CCSCC2)c(F)c1` displayed an MIC of 6 µg/mL (≈ 10 µM).

`CC(=O)Nc1nc(C)c(S(=O)(=O)NC[C@H]2CN(c3ccc(N4CCOCC4)c(F)c3)C(=O)O2)s1` displayed an MIC of 20 µg/mL (≈ 38.9 µM).

A further test deals with Bacillus subtilis. The experiment in a line: Antibacterial activity against Bacillus subtilis MTCC 121 after 24 hrs by agar dilution method. It is filed as functional. The following applies: MTCC 121, 24 h.
Compound `O=C1O[C@@H](CNS(=O)(=O)c2ccc(F)c(Cl)c2)CN1c1ccc(N2CCOCC2)c(F)c1` showed a minimum inhibitory concentration (MIC) of 6 µg/mL (≈ 12.3 µM).

In turn, `O=C1O[C@@H](CNS(=O)(=O)c2ccc(Oc3ccccc3)cc2)CN1c1ccc(N2CCOCC2)c(F)c1` gave an MIC of 8 µg/mL (≈ 15.2 µM). This MIC and that of the compound before are within 1.5-fold of each other.

With `CC(=O)Nc1nc(C)c(S(=O)(=O)NC[C@H]2CN(c3ccc(N4CCSCC4)c(F)c3)C(=O)O2)s1`, the MIC is 10 µg/mL (≈ 18.9 µM).

As to `O=C1O[C@@H](CNS(=O)(=O)c2cc(S(=O)(=O)c3ccccc3)cs2)CN1c1ccc(N2CCSCC2)c(F)c1`, the MIC is 8 µg/mL (≈ 13.4 µM).

Compound `CC(=O)Nc1nc(C)c(S(=O)(=O)NC[C@H]2CN(c3ccc(N4CCOCC4)c(F)c3)C(=O)O2)s1` showed an MIC of 8 µg/mL (≈ 15.6 µM).

The next test relates to Staphylococcus aureus. The experiment in a line: Antibacterial activity against Staphylococcus aureus MTCC 96 after 24 hrs by agar dilution method. It is filed as functional. The following applies: MTCC 96, 24 h.
Consider `O=C1O[C@@H](CNS(=O)(=O)c2ccc(F)c(Cl)c2)CN1c1ccc(N2CCOCC2)c(F)c1`, for which the MIC was 6 µg/mL (≈ 12.3 µM).

Compound `O=C1O[C@@H](CNS(=O)(=O)c2ccc(Oc3ccccc3)cc2)CN1c1ccc(N2CCOCC2)c(F)c1` displayed an MIC of 4 µg/mL (≈ 7.58 µM). Compared with the last compound, the MIC is about 1.5-fold lower.

`CC(=O)Nc1nc(C)c(S(=O)(=O)NC[C@H]2CN(c3ccc(N4CCSCC4)c(F)c3)C(=O)O2)s1` displayed an MIC of 8 µg/mL (≈ 15.1 µM).

`O=C1O[C@@H](CNS(=O)(=O)c2cc(S(=O)(=O)c3ccccc3)cs2)CN1c1ccc(N2CCSCC2)c(F)c1` yielded an MIC of 6 µg/mL (≈ 10 µM).

The compound `CC(=O)Nc1nc(C)c(S(=O)(=O)NC[C@H]2CN(c3ccc(N4CCOCC4)c(F)c3)C(=O)O2)s1` returned an MIC of 20 µg/mL (≈ 38.9 µM).

A further test relates to Raoultella planticola. The experiment in a line: Antibacterial activity against Klebsiella planticola MTCC 530 at 80 ug/ml after 24 hrs by agar dilution method. The class given is functional, organism-based.
Conditions: not given
In the case of `O=C1O[C@@H](CNS(=O)(=O)c2ccc(F)c(Cl)c2)CN1c1ccc(N2CCOCC2)c(F)c1`, the outcome was inactive.

Consider `O=C1O[C@@H](CNS(=O)(=O)c2ccc(Oc3ccccc3)cc2)CN1c1ccc(N2CCOCC2)c(F)c1`, for which the outcome was inactive.

For the compound `CC(=O)Nc1nc(C)c(S(=O)(=O)NC[C@H]2CN(c3ccc(N4CCSCC4)c(F)c3)C(=O)O2)s1`, the outcome was inactive.

As for `O=C1O[C@@H](CNS(=O)(=O)c2cc(S(=O)(=O)c3ccccc3)cs2)CN1c1ccc(N2CCSCC2)c(F)c1`, the outcome was inactive.

Regarding `CC(=O)Nc1nc(C)c(S(=O)(=O)NC[C@H]2CN(c3ccc(N4CCOCC4)c(F)c3)C(=O)O2)s1`, the result was inactive.

The next test relates to Candida albicans. The experiment in a line: Antifungal activity against Candida albicans MTCC 3017 after 48 hrs by agar dilution method. The following applies: MTCC 3017, 48 h. It is filed as functional. Summed up: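 Same disk/dilution format as the antibacterial assay, on potato dextrose agar (39 g/L). Compounds were from DMSO stock, loaded at 1 to 80 per disk, in triplicate. Plates were incubated at 28 ± 2 °C for 48 h. MIC was the lowest amount that arrested growth. Equivalent DMSO served as solvent control.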
For `O=C1O[C@@H](CNS(=O)(=O)c2ccc(F)c(Cl)c2)CN1c1ccc(N2CCOCC2)c(F)c1`, it took 6 µg/mL (≈ 12.3 µM) to inhibit growth (MIC).

In the case of `O=C1O[C@@H](CNS(=O)(=O)c2ccc(Oc3ccccc3)cc2)CN1c1ccc(N2CCOCC2)c(F)c1`, the MIC came out at 6 µg/mL (≈ 11.4 µM).

In turn, `CC(=O)Nc1nc(C)c(S(=O)(=O)NC[C@H]2CN(c3ccc(N4CCSCC4)c(F)c3)C(=O)O2)s1` came in with an MIC of 8 µg/mL (≈ 15.1 µM).

Compound `O=C1O[C@@H](CNS(=O)(=O)c2cc(S(=O)(=O)c3ccccc3)cs2)CN1c1ccc(N2CCSCC2)c(F)c1` yielded an MIC of 8 µg/mL (≈ 13.4 µM).

Take `CC(=O)Nc1nc(C)c(S(=O)(=O)NC[C@H]2CN(c3ccc(N4CCOCC4)c(F)c3)C(=O)O2)s1`: the MIC amounted to 20 µg/mL (≈ 38.9 µM). This MIC lies about 2.5-fold higher than the previous one.

Another test concerns Escherichia coli. The experiment in a line: Antibacterial activity against Escherichia coli MTCC 739 at 80 ug/ml after 24 hrs by agar dilution method. The class given is functional, organism-based.
Conditions: not given
For `O=C1O[C@@H](CNS(=O)(=O)c2ccc(F)c(Cl)c2)CN1c1ccc(N2CCOCC2)c(F)c1`, the outcome was inactive.

Regarding `O=C1O[C@@H](CNS(=O)(=O)c2ccc(Oc3ccccc3)cc2)CN1c1ccc(N2CCOCC2)c(F)c1`, the outcome was inactive.

`CC(=O)Nc1nc(C)c(S(=O)(=O)NC[C@H]2CN(c3ccc(N4CCSCC4)c(F)c3)C(=O)O2)s1`: the result was inactive.

For the compound `O=C1O[C@@H](CNS(=O)(=O)c2cc(S(=O)(=O)c3ccccc3)cs2)CN1c1ccc(N2CCSCC2)c(F)c1`, the outcome was inactive.

For the compound `CC(=O)Nc1nc(C)c(S(=O)(=O)NC[C@H]2CN(c3ccc(N4CCOCC4)c(F)c3)C(=O)O2)s1`, the outcome was inactive.

For another test, the system named is Pseudomonas aeruginosa. Description: Antibacterial activity against Pseudomonas aeruginosa MTCC 2453 at 80 ug/ml after 24 hrs by agar dilution method. It is filed as functional, organism-based.
Conditions: not given
In the case of `O=C1O[C@@H](CNS(=O)(=O)c2ccc(F)c(Cl)c2)CN1c1ccc(N2CCOCC2)c(F)c1`, the outcome was inactive.

Consider `O=C1O[C@@H](CNS(=O)(=O)c2ccc(Oc3ccccc3)cc2)CN1c1ccc(N2CCOCC2)c(F)c1`, for which the result was inactive.

For another test, the system named is Micrococcus luteus. The experiment in a line: Antibacterial activity against Micrococcus luteus MTCC 2470 at 80 ug/ml after 24 hrs by agar dilution method. The class given is functional, organism-based.
Conditions: not given
On to `CC(=O)Nc1nc(C)c(S(=O)(=O)NC[C@H]2CN(c3ccc(N4CCSCC4)c(F)c3)C(=O)O2)s1`, for which the outcome was inactive.

For `O=C1O[C@@H](CNS(=O)(=O)c2cc(S(=O)(=O)c3ccccc3)cs2)CN1c1ccc(N2CCSCC2)c(F)c1`, the outcome was inactive.

As to `CC(=O)Nc1nc(C)c(S(=O)(=O)NC[C@H]2CN(c3ccc(N4CCOCC4)c(F)c3)C(=O)O2)s1`, the result was inactive.
